{"source": "ChEMBL document CHEMBL1145425", "about": "“Antitumor agents 259. Design, syntheses, and structure-activity relationship study of desmosdumotin C analogs” (2007)"}
{"system": "A549", "test": "Cytotoxicity against human A549 cells", "type": "functional", "conditions": "read-out: ED50 (the source's name)", "outline": "(§1)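 Sulforhodamine B growth assay. Lines kept in RPMI-1640 with 25 mM HEPES, 0.25% sodium bicarbonate, 10% FBS and kanamycin. Trypsinized cells seeded at 1500–7500 per well, with compound added from DMSO-diluted stock. After 3 days, attached cells fixed with cold 50% TCA, stained with 0.4% SRB, dye solubilized, absorbance read at 562 nm. ED50 is 50% growth reduction, averaged over at least three independent determinations.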", "units": {"EC50": "µg/mL"}}
{"smiles": "COC1=C(C)C(=O)/C(=C(O)/C=C/c2cccs2)C(=O)C1(C)C", "EC50": 4.5}
{"smiles": "COC1=CC(O)=C(C(=O)/C=C/c2ccccc2)C(=O)C1(C)C", "EC50": "> 5"}
{"smiles": "CCC1=C(OC)C(CC)(CC)C(=O)C(C(=O)/C=C/c2ccccc2)=C1O", "EC50": 3.4}
{"smiles": "CCC1=C(OC)C(CC)(CC)C(=O)C(C(=O)/C=C/c2ccc(C)cc2)=C1O", "EC50": 4.6}
{"smiles": "CCC1=C(OC)C(CC)(CC)C(=O)C(C(=O)/C=C/c2ccc(CC)cc2)=C1O", "EC50": 3.8}
{"smiles": "CC1=C(O)C(C)(C)C(=O)C(C(=O)/C=C/c2ccccc2)=C1O", "EC50": 9}
{"system": "A-431", "test": "Cytotoxicity against human A431 cells", "type": "functional", "conditions": "read-out: ED50 (the source's name)", "outline": "as §1", "units": {"EC50": "µg/mL"}}
{"smiles": "COC1=C(C)C(=O)/C(=C(O)/C=C/c2cccs2)C(=O)C1(C)C", "EC50": 10.8}
{"smiles": "COC1=CC(O)=C(C(=O)/C=C/c2ccccc2)C(=O)C1(C)C", "EC50": 7}
{"smiles": "CCC1=C(OC)C(CC)(CC)C(=O)C(C(=O)/C=C/c2ccccc2)=C1O", "EC50": 5.4}
{"smiles": "CCC1=C(OC)C(CC)(CC)C(=O)C(C(=O)/C=C/c2ccc(C)cc2)=C1O", "EC50": 10.3}
{"smiles": "CCC1=C(OC)C(CC)(CC)C(=O)C(C(=O)/C=C/c2ccc(CC)cc2)=C1O", "EC50": 9.8}
{"smiles": "CC1=C(O)C(C)(C)C(=O)C(C(=O)/C=C/c2ccccc2)=C1O", "EC50": 14}
{"system": "1A9", "test": "Cytotoxicity against human 1A9 cells", "type": "functional", "conditions": "read-out: ED50 (the source's name)", "outline": "as §1", "units": {"EC50": "µg/mL"}}
{"smiles": "COC1=C(C)C(=O)/C(=C(O)/C=C/c2cccs2)C(=O)C1(C)C", "EC50": 4}
{"smiles": "COC1=CC(O)=C(C(=O)/C=C/c2ccccc2)C(=O)C1(C)C", "EC50": 3.6}
{"smiles": "CCC1=C(OC)C(CC)(CC)C(=O)C(C(=O)/C=C/c2ccccc2)=C1O", "EC50": 2.1}
{"smiles": "CCC1=C(OC)C(CC)(CC)C(=O)C(C(=O)/C=C/c2ccc(C)cc2)=C1O", "EC50": 4.3}
{"smiles": "CCC1=C(OC)C(CC)(CC)C(=O)C(C(=O)/C=C/c2ccc(CC)cc2)=C1O", "EC50": 3.8}
{"smiles": "CC1=C(O)C(C)(C)C(=O)C(C(=O)/C=C/c2ccccc2)=C1O", "EC50": 8}
{"system": "HCT-8", "test": "Cytotoxicity against human HCT8 cells", "type": "functional", "conditions": "read-out: ED50 (the source's name)", "outline": "as §1", "units": {"EC50": "µg/mL"}}
{"smiles": "COC1=C(C)C(=O)/C(=C(O)/C=C/c2cccs2)C(=O)C1(C)C", "EC50": 8.6}
{"smiles": "COC1=CC(O)=C(C(=O)/C=C/c2ccccc2)C(=O)C1(C)C", "EC50": 3.3}
{"smiles": "CCC1=C(OC)C(CC)(CC)C(=O)C(C(=O)/C=C/c2ccccc2)=C1O", "EC50": 2.8}
{"smiles": "CCC1=C(OC)C(CC)(CC)C(=O)C(C(=O)/C=C/c2ccc(C)cc2)=C1O", "EC50": 9.4}
{"smiles": "CCC1=C(OC)C(CC)(CC)C(=O)C(C(=O)/C=C/c2ccc(CC)cc2)=C1O", "EC50": 8.5}
{"smiles": "CC1=C(O)C(C)(C)C(=O)C(C(=O)/C=C/c2ccccc2)=C1O", "EC50": 15.8}
{"system": "PC-3", "test": "Cytotoxicity against human PC3 cells", "type": "functional", "conditions": "read-out: ED50 (the source's name)", "outline": "as §1", "units": {"EC50": "µg/mL"}}
{"smiles": "COC1=C(C)C(=O)/C(=C(O)/C=C/c2cccs2)C(=O)C1(C)C", "EC50": 18.2}
{"smiles": "COC1=CC(O)=C(C(=O)/C=C/c2ccccc2)C(=O)C1(C)C", "EC50": 14.2}
{"smiles": "CCC1=C(OC)C(CC)(CC)C(=O)C(C(=O)/C=C/c2ccccc2)=C1O", "EC50": 7.7}
{"smiles": "CCC1=C(OC)C(CC)(CC)C(=O)C(C(=O)/C=C/c2ccc(C)cc2)=C1O", "EC50": 15}
{"smiles": "CCC1=C(OC)C(CC)(CC)C(=O)C(C(=O)/C=C/c2ccc(CC)cc2)=C1O", "EC50": 15}
{"smiles": "CC1=C(O)C(C)(C)C(=O)C(C(=O)/C=C/c2ccccc2)=C1O", "EC50": 17.8}
{"system": "KB", "test": "Cytotoxicity against human KB cells", "type": "functional", "conditions": "read-out: ED50 (the source's name)", "outline": "as §1", "units": {"EC50": "µg/mL"}}
{"smiles": "COC1=C(C)C(=O)/C(=C(O)/C=C/c2cccs2)C(=O)C1(C)C", "EC50": 5.5}
{"smiles": "COC1=CC(O)=C(C(=O)/C=C/c2ccccc2)C(=O)C1(C)C", "EC50": 4.1}
{"smiles": "CCC1=C(OC)C(CC)(CC)C(=O)C(C(=O)/C=C/c2ccccc2)=C1O", "EC50": 2.8}
{"smiles": "CCC1=C(OC)C(CC)(CC)C(=O)C(C(=O)/C=C/c2ccc(C)cc2)=C1O", "EC50": 3}
{"smiles": "CCC1=C(OC)C(CC)(CC)C(=O)C(C(=O)/C=C/c2ccc(CC)cc2)=C1O", "EC50": 3.6}
{"smiles": "CC1=C(O)C(C)(C)C(=O)C(C(=O)/C=C/c2ccccc2)=C1O", "EC50": 10.5}
{"system": "KB", "test": "Cytotoxicity against human vincristine-resistant KB cells", "type": "functional", "conditions": "read-out: ED50 (the source's name)", "outline": "as §1", "units": {"EC50": "µg/mL"}}
{"smiles": "COC1=C(C)C(=O)/C(=C(O)/C=C/c2cccs2)C(=O)C1(C)C", "EC50": 3.4}
{"smiles": "COC1=CC(O)=C(C(=O)/C=C/c2ccccc2)C(=O)C1(C)C", "EC50": 2.9}
{"smiles": "CCC1=C(OC)C(CC)(CC)C(=O)C(C(=O)/C=C/c2ccccc2)=C1O", "EC50": 1.2}
{"smiles": "CCC1=C(OC)C(CC)(CC)C(=O)C(C(=O)/C=C/c2ccc(C)cc2)=C1O", "EC50": 1}
{"smiles": "CCC1=C(OC)C(CC)(CC)C(=O)C(C(=O)/C=C/c2ccc(CC)cc2)=C1O", "EC50": 2.6}
{"smiles": "CC1=C(O)C(C)(C)C(=O)C(C(=O)/C=C/c2ccccc2)=C1O", "EC50": 6.5}
{"system": "HUVEC", "test": "Cytotoxicity against HUVEC", "type": "functional", "conditions": "Homo sapiens, read-out: ED50 (the source's name)", "outline": "(§2)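 HUVEC seeded at 1.5×10^3 per well in EGM-2; after 24 h (day zero) compound added in EGM-2 at 2× the desired concentration. Day-zero plate stained with crystal violet. Remaining plates kept 72 h at 37 °C, then stained with 0.5% crystal violet in 20% MeOH. Dye eluted with 1:1 EtOH:0.1 M sodium citrate and read at 540 nm. Run per the NCI Angiogenesis Resource Center protocol.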", "units": {"EC50": "µg/mL"}}
{"smiles": "COC1=C(C)C(=O)/C(=C(O)/C=C/c2cccs2)C(=O)C1(C)C", "EC50": 2.5}
{"smiles": "COC1=CC(O)=C(C(=O)/C=C/c2ccccc2)C(=O)C1(C)C", "EC50": "> 20"}
{"smiles": "CC1=C(O)C(C)(C)C(=O)C(C(=O)/C=C/c2ccccc2)=C1O", "EC50": 2.1}
{"system": "HUVEC", "test": "Antiangiogenesis activity against HUVEC", "type": "functional", "conditions": "Homo sapiens, read-out: ED50 (the source's name)", "outline": "as §2", "units": {"EC50": "µg/mL"}}
{"smiles": "COC1=C(C)C(=O)/C(=C(O)/C=C/c2cccs2)C(=O)C1(C)C", "EC50": "< 4"}
{"smiles": "CC1=C(O)C(C)(C)C(=O)C(C(=O)/C=C/c2ccccc2)=C1O", "EC50": "< 4"}
